Data published in ChEMBL document CHEMBL3608241, “Molecular docking design and one-pot expeditious synthesis of novel 2,5-diarylpyrazolo[1,5-a]pyrimidin-7-amines as anti-inflammatory agents” (2015).

Tests used:
Format in all cases: functional
Rattus norvegicus [1] = assay: Antiinflammatory activity in Wistar albino rat assessed as inhibition of carrageenan-induced paw edema at 50 mg/kg, po administered 30 mins prior to carrageenan challenge measured after 3 hrs by plethysmometric analysis relative to control
Method in brief: (§1)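 Male Wistar albino rats, 200-250 g, housed under standard light and temperature, fasted from 12 h before and through the experiment; groups of five. Oral dosing 30 min before 0.1 ml of 1% carrageenan in 0.9% saline was injected into the left hind paw plantar region. Controls received Tween 80 only. Paw volume was read by plethysmometer at 0 h and at 1-4 h. Inhibition (%) = (Vc − Vt)/Vc × 100; mean ± SEM.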

Rattus norvegicus [2] = assay: Antiinflammatory activity in Wistar albino rat assessed as inhibition of carrageenan-induced paw edema at 50 mg/kg, po administered 30 mins prior to carrageenan challenge measured after 4 hrs by plethysmometric analysis relative to control; method in brief: as §1
Rattus norvegicus [3] = assay: Antiinflammatory activity in Wistar albino rat assessed as inhibition of carrageenan-induced paw edema at 50 mg/kg, po administered 30 mins prior to carrageenan challenge measured after 2 hrs by plethysmometric analysis relative to control; method in brief: as §1
Rattus norvegicus [4] = assay: Antiinflammatory activity in Wistar albino rat assessed as inhibition of carrageenan-induced paw edema at 50 mg/kg, po administered 30 mins prior to carrageenan challenge measured after 1 hr by plethysmometric analysis relative to control; method in brief: as §1
Rattus norvegicus [5] = assay: Antiinflammatory activity in Wistar albino rat assessed as inhibition of carrageenan-induced paw edema at 10 mg/kg, po administered 30 mins prior to carrageenan challenge measured after 4 hrs by plethysmometric analysis relative to control; method in brief: as §1
Rattus norvegicus [6] = assay: Antiinflammatory activity in Wistar albino rat assessed as inhibition of carrageenan-induced paw edema at 10 mg/kg, po administered 30 mins prior to carrageenan challenge measured after 2 hrs by plethysmometric analysis relative to control
Method in brief: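 Male Wistar albino rats, 200-250 g, fasted 12 hr before and during the test; groups of five. Oral dosing 30 min before sub-plantar injection of 0.1 ml carrageenan (1% in 0.9% saline) into left hind paw; controls got tween 80. Paw volume read by plethysmometer at 0 hr and 1-4 hr; % inhibition = (Vc−Vt)/Vc×100 against control; mean ± SEM.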

Rattus norvegicus [7] = assay: Antiinflammatory activity in Wistar albino rat assessed as inhibition of carrageenan-induced paw edema at 10 mg/kg, po administered 30 mins prior to carrageenan challenge measured after 3 hrs by plethysmometric analysis relative to control; method in brief: as §1
Rattus norvegicus [8] = assay: Antiinflammatory activity in Wistar albino rat assessed as inhibition of carrageenan-induced paw edema at 10 mg/kg, po administered 30 mins prior to carrageenan challenge measured after 1 hr by plethysmometric analysis relative to control; method in brief: as §1

Cc1ccc(-c2cc3nc(-c4ccccc4)cc(N)n3n2)cc1
inhibition in vivo at 50 mg/kg (Rattus norvegicus [1]): 34.1% | inhibition in vivo at 50 mg/kg (Rattus norvegicus [2]): 34.5% | inhibition in vivo at 50 mg/kg (Rattus norvegicus [3]): 17.5% | inhibition in vivo at 50 mg/kg (Rattus norvegicus [4]): 26.9%

Nc1cc(-c2ccc(Br)cc2)nc2cc(-c3ccccc3)nn12
inhibition in vivo at 50 mg/kg (Rattus norvegicus [1]): 56.1% | inhibition in vivo at 50 mg/kg (Rattus norvegicus [2]): 66.7% | inhibition in vivo at 50 mg/kg (Rattus norvegicus [3]): 63.8% | inhibition in vivo at 50 mg/kg (Rattus norvegicus [4]): 65.4%

Cc1ccc(-c2cc3nc(-c4ccc(Br)cc4)cc(N)n3n2)cc1
inhibition in vivo at 50 mg/kg (Rattus norvegicus [1]): 56.1% | inhibition in vivo at 50 mg/kg (Rattus norvegicus [2]): 66.7% | inhibition in vivo at 50 mg/kg (Rattus norvegicus [3]): 56.2% | inhibition in vivo at 50 mg/kg (Rattus norvegicus [4]): 71.2%

Nc1cc(-c2ccc(Cl)cc2)nc2cc(-c3ccc(Br)cc3)nn12
inhibition in vivo at 50 mg/kg (Rattus norvegicus [1]): 56.1% | inhibition in vivo at 50 mg/kg (Rattus norvegicus [2]): 65.5% | inhibition in vivo at 50 mg/kg (Rattus norvegicus [3]): 72.5% | inhibition in vivo at 50 mg/kg (Rattus norvegicus [4]): 13.5%

Cc1ccc(-c2cc(N)n3nc(-c4ccccc4)cc3n2)cc1
inhibition in vivo at 50 mg/kg (Rattus norvegicus [1]): 31.7% | inhibition in vivo at 50 mg/kg (Rattus norvegicus [2]): 54.8% | inhibition in vivo at 50 mg/kg (Rattus norvegicus [3]): 37.5% | inhibition in vivo at 50 mg/kg (Rattus norvegicus [4]): 28.8%

Cc1ccc(-c2cc(N)n3nc(-c4ccc(Br)cc4)cc3n2)cc1
inhibition in vivo at 50 mg/kg (Rattus norvegicus [1]): 73.2% | inhibition in vivo at 50 mg/kg (Rattus norvegicus [2]): 64.3% | inhibition in vivo at 50 mg/kg (Rattus norvegicus [3]): 76.2% | inhibition in vivo at 50 mg/kg (Rattus norvegicus [4]): 67.3%

Cc1ccc(-c2cc(N)n3nc(-c4ccc(Cl)cc4)cc3n2)cc1
inhibition in vivo at 50 mg/kg (Rattus norvegicus [1]): 69.5% | inhibition in vivo at 50 mg/kg (Rattus norvegicus [2]): 81% | inhibition in vivo at 50 mg/kg (Rattus norvegicus [3]): 75% | inhibition in vivo at 50 mg/kg (Rattus norvegicus [4]): 57.7%

Cc1ccc(-c2cc3nc(-c4ccc(Cl)cc4)cc(N)n3n2)cc1
inhibition in vivo at 50 mg/kg (Rattus norvegicus [1]): 64.6% | inhibition in vivo at 50 mg/kg (Rattus norvegicus [2]): 67.8% | inhibition in vivo at 50 mg/kg (Rattus norvegicus [3]): 67.5% | inhibition in vivo at 50 mg/kg (Rattus norvegicus [4]): 59.6%

COc1ccc2c(c1)c(CC(=O)O)c(C)n2C(=O)c1ccc(Cl)cc1 [INDOMETHACIN]
inhibition in vivo at 10 mg/kg (Rattus norvegicus [5]): 84.5% | inhibition in vivo at 10 mg/kg (Rattus norvegicus [6]): 80% | inhibition in vivo at 10 mg/kg (Rattus norvegicus [7]): 82.9% | inhibition in vivo at 10 mg/kg (Rattus norvegicus [8]): 73.1%

Cc1ccc(-c2cc3nc(-c4ccc(F)cc4)cc(N)n3n2)cc1
inhibition in vivo at 50 mg/kg (Rattus norvegicus [1]): 26.8% | inhibition in vivo at 50 mg/kg (Rattus norvegicus [2]): 64.3% | inhibition in vivo at 50 mg/kg (Rattus norvegicus [3]): 65% | inhibition in vivo at 50 mg/kg (Rattus norvegicus [4]): 28.8%

Nc1cc(-c2ccc(Br)cc2)nc2cc(-c3ccc(Cl)cc3)nn12
inhibition in vivo at 50 mg/kg (Rattus norvegicus [1]): 70.7% | inhibition in vivo at 50 mg/kg (Rattus norvegicus [2]): 76.2% | inhibition in vivo at 50 mg/kg (Rattus norvegicus [3]): 60% | inhibition in vivo at 50 mg/kg (Rattus norvegicus [4]): 59.6%

Nc1cc(-c2ccc(Cl)cc2)nc2cc(-c3ccccc3)nn12
inhibition in vivo at 50 mg/kg (Rattus norvegicus [1]): 28% | inhibition in vivo at 50 mg/kg (Rattus norvegicus [2]): 51.2% | inhibition in vivo at 50 mg/kg (Rattus norvegicus [3]): 13.8% | inhibition in vivo at 50 mg/kg (Rattus norvegicus [4]): 21.1%
